Our source for the MIC and Activity values is ChEMBL document CHEMBL1143238, “Oxazaborolidine derivatives inducing autoinducer-2 signal transduction in Vibrio harveyi” (2008).

The test system of assay [1] is Vibrio harveyi. The experiment in a line: Antibacterial activity against Vibrio harveyi MM77 mutant after 18 hrs. The class given is functional. Summed up:
(§1)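 Strains were grown aerobically at 30 °C with shaking in AB medium. Growth was read as OD595 after 18 h incubation. Each experiment was run in triplicate and repeated three times.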

Assay [2] concerns Vibrio harveyi. The experiment in a line: Antibacterial activity against Vibrio harveyi BB886 mutant after 18 hrs. It is filed as functional. Summed up: as §1
Assay [3] relates to Vibrio harveyi. The experiment in a line: Antibacterial activity against Vibrio harveyi BB170 mutant after 18 hrs. The class given is functional. Summed up: as §1
For assay [4], the system named is Vibrio harveyi. The experiment in a line: Induction of bioluminescence in Vibrio harveyi BB170 mutant (sensor 1-, sensor 2+) at 600 uM. The class given is functional, organism-based. Summed up: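 Strain was grown in AB medium at 30 °C with shaking to 1.5–2.5 · 10^9 CFU/ml (15–16 h), then diluted 1:5000 or 1:10,000 into fresh AB medium containing compound. Incubation was at 30 °C for about 7 h with luminescence monitoring. Light was normalized to CFU or OD595. Fold induction over endogenous luminescence was taken at the minimum-luminescence point (3–4 h). Negative control was fresh AB medium; positive control was 10% v/v BB152 spent medium.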

Values after ≈ are worked out from the molar mass of the structure shown. Active and inactive are the calls of the source. No cut-off for these calls is given here.

The MIC is the lowest concentration that inhibits growth of the organism. As to `C[C@H]1NB(c2ccccc2)O[C@@H]1c1ccccc1`, the MIC in assay [1], in assay [2] and in assay [3] was 10 mM (≈ 2370 µg/mL) throughout.
Turning to `CCCCB1O[C@H](c2ccccc2)[C@H](C)N1C`, the MIC in assay [1] and in assay [2] was 10 mM (≈ 2310 µg/mL) in each case.
For `C[C@H]1[C@@H](c2ccccc2)OB(c2ccccc2)N1C`, the result in assay [4] was Active.
For `CC1(C)COB(c2ccccc2)N1`, the MIC is 10 mM (≈ 1750 µg/mL) in assay [1] and 5 mM (≈ 875 µg/mL) in assay [2].
